Screening data: PubChem, several laboratories
Compounds with a hit are over-represented: about 1.2% of the library has one in this group of screens.
CaV13 ICDI inh – Disruptors of the CACNA1D IQ motif to Ca2+-dependent inactivation inhibitor domain association, primary screening, Förster resonance energy transfer in intact living …; HEK cells, CFP/YFP FRET ICDI-IQ, plate reader, 10 min; percent FRET-ratio fall versus neutral wells; inhibition, % at 12.3 µM; 340,000 compounds, 0.098% hits; AID 743397;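 active = mean replicate inhibition of at least 30% and at least 1% of replicates passing that level; inconclusive = only one of the two criteria is met; inactive = neither criterion is met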;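 also: 0% = median of the neutral control wells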
SR-BI uptake up – activators of SR-BI mediated HDL lipid uptake | activation, % at 12.5 µM | 320,000 compounds, 0.096% hits | CHO ldlA[mSR-BI] cells, DiI-HDL uptake fluorescence, 3 h; 100 = double the neutral-control signal;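 active = mean replicate activation of at least 60% and every replicate at or above 60%; inconclusive = mean or all-replicate condition met, but not both; inactive = mean below 60% and not all replicates reaching 60%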;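 also: 0% = median plate neutral-control signal and 100% = twice that signal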
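Material – SR-BI-overexpressing, LDLR-lacking CHO cells · Medium – BSA-supplemented, HEPES-buffered Ham's F12, pH 7.4 · Doses – single concentration · Times – compound with DiI-HDL co-incubation, 3 h at 37 °C · Measured by – bottom-read fluorescence, 550/595 nm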
FN deposition inh – fibronectin deposition inhibition; AH1F fibroblasts, Alexa488-fibronectin deposition fluorescence, overnight; inhibition, % at 12.6 µM; 350,000 compounds, 0.086% hits; AID 743247;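 active = mean inhibition across replicates of 30% or more, regardless of how many single replicates reach that level; inconclusive = mean under 30% yet at least half of replicates reach 30%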;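 also: positive control wells lacked labelled fibronectin entirely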
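Measured by – fluorescence 485/525 nm · System – AH1F fibroblast monolayer, labelled fibronectin deposition · Amount – 10000 cells per well · Buffer or medium – serum-reduced DMEM (2% serum) · Doses – single dose, pinned · Also added – fluorescent fibronectin at 24 nM final · Schedule – 1 h cell attachment, overnight exposure to compound and label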
Efflux pump inh – antifungal efflux pump inhibition, Nile Red retention; S. cerevisiae Candida pump triplex; inhibition, % at 10 µM; 330,000 compounds, 0.44% hits; AID 485275;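 active = plate passing quality check with inhibition over a set limit, or well fluorescence over plate mean plus 4 SD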;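 also: Nile Red retained in pooled yeast measured as flow cytometry median fluorescence; 0% = buffer negative control and 100% = Enniatin B positive control; higher means more Nile Red kept so more efflux inhibition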
SR-BI DiI inh – mouse SR-BI HDL lipid transfer inhibition; inhibition, % at 12.5 µM; 320,000 compounds, 0.96% hits; ldlA[mSR-BI] CHO cells, DiI-HDL uptake fluorescence, 3 h; Q61009;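 active = mean replicate inhibition of at least 70% and a set share of replicates each scoring 70 or more; inconclusive = meets just one of the two criteria; inactive = fails both criteria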;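 also: 0% = median of neutral control wells and 100% = median of positive control wells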
Target sequence (Q61009 whole entry, looked up): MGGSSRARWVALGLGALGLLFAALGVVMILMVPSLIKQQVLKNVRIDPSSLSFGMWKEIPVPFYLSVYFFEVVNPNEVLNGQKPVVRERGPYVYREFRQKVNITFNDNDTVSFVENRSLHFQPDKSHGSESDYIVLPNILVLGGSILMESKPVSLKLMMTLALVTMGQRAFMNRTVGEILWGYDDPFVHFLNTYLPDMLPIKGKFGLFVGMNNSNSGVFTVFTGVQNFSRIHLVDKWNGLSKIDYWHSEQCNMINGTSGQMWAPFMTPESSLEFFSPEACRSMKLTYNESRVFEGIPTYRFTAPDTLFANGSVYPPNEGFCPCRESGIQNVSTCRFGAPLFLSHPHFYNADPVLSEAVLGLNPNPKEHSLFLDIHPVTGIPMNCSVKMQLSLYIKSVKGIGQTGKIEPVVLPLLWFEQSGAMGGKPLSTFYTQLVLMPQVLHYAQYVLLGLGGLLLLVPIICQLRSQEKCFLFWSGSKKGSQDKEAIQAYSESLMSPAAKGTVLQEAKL
Starred values were filed as active, the others as inactive; ? = inconclusive; / = not tested or not shown; + = active, no number.

SMILES | CaV13 ICDI inh | SR-BI uptake up | FN deposition inh | Efflux pump inh | SR-BI DiI inh
CCN(CC)CCNC(=O)c1sc2nc(-c3ccccc3)cn2c1C | 48.3* | 1.1 | 11.8 | -0.2 | -1.1
Cc1ccccc1OCC(=O)Nc1sc2c(c1C#N)CC(C)(C)NC2(C)C | -2.5 | / | 2.0 | -0.1 | /
CCOc1ccccc1NC(=O)c1ccc(S(=O)(=O)N2CCCCC2)cc1 | -2.8 | -76.1 | 0.3 | 0.0 | 76.1*
O=[N+]([O-])c1ccc(O)c(/C=N/Nc2nc3ccccc3[nH]2)c1 | -16.4 | -86.9 | 11.2 | -0.1 | 86.9*
CCC(=O)N1C[C@H](C)[C@H](OC)CN(C)C(=O)c2ccc(NC(=O)Nc3ccc(Cl)cc3)cc2OC[C@@H]1C | / | / | -8.9 | / | /
Cc1cc(C(=O)N/N=C/c2cc(N=Nc3ccccc3)ccc2O)n[nH]1 | / | -115.1 | / | -0.1 | 115.0*
COC(=O)c1cccc(NC(=O)/C=C/c2cccc([N+](=O)[O-])c2)c1 | -7.4 | -72.8 | / | -0.4 | 72.8*
CC(C)NC(=O)Nc1ccc2c(c1)CC(=O)N(C)C[C@H](C)[C@@H](CN(C)C(=O)NC(C)C)O2 | / | / | -9.3 | / | /
O=C(C1CCCC1)N1CC2(C1)[C@H](c1ccccc1)[C@@H](CO)N2C(=O)c1cccnc1 | / | / | -2.6 | / | /
CCOC(=O)N1CCN(C(=O)c2cnn3c(C(F)F)cc(-c4ccc(C)cc4)nc23)CC1 | -2.6 | -66.1 | / | 0.2 | 66.1
COC(=O)C1=CN(CC2CCCO2)C=C(C(=O)OC)C1c1cccc(O)c1 (configuration not stated) | 82.6* | 11.5 | 11.6 | -0.2 | -11.5
O=C(N/N=C/c1ccc([N+](=O)[O-])o1)c1cc(-c2ccc(-c3ccccc3)cc2)nc2ccccc12 | -4.2 | -118.5 | -10.6 | 0.4 | 118.5*
COc1cc(Cl)c(S(=O)(=O)N2CCCC2)cc1Cl | -1.7 | -12.3 | 3.8 | 0.0 | 12.3
O=C(COc1ccc(C(=O)c2ccccc2)cc1)NC1CCCCC1 | -4.6 | 69.3* | -0.3 | -0.1 | -69.3
CCc1nc(Nc2ccc(N3CCN(C(C)=O)CC3)cc2)c2oc3ccccc3c2n1 | / | -75.0 | / | -0.2 | 75.0*
COc1ccc(C(=O)Nc2ccc(C)c(S(=O)(=O)N3CCCCCC3)c2)cc1 | -0.7 | -80.5 | -7.9 | 0.1 | 80.5*
COCC(=O)Nc1ccc2c(c1)C(=O)N(C)[C@@H]1CC[C@@H](CC(=O)NCCc3ccccc3)O[C@H]1CO2 | / | / | 1.4 | / | /
CCN(CC)CC(=O)Nc1ccc(-c2ccc(NC(=O)CN(CC)CC)c(OC)c2)cc1OC | 5.1 | -50.2 | 6.7 | 0.1 | 50.2
COc1ccc(-c2cc(C(F)(F)F)nc(SCC(=O)NCc3ccco3)n2)cc1OC | / | -80.9 | / | -0.3 | 80.9*
CO[C@@H]1CN(C)C(=O)c2cc(NS(C)(=O)=O)ccc2OC[C@H](C)N(Cc2ccccn2)C[C@@H]1C | / | / | -3.5 | / | /
Cc1ccc(-n2[nH]c(C)c(/C=N/NC(=O)c3ccc(O)cc3O)c2=O)cc1 | / | -137.0 | / | 0.1 | 137.0*
COc1ccc(CCNC(=O)COc2coc(CN3c4ccccc4CC3C)cc2=O)cc1OC (configuration not stated) | -4.3 | -85.0 | 4.2 | 0.0 | 85.0*
CCOC(=O)C1=C(C)NC(=S)NC1c1ccc(OCC(=O)N2CCCCC2)cc1 (configuration not stated) | -2.4 | -73.4 | 3.6 | 0.1 | 73.4*
O=C(O)c1ccc(N/N=C/c2ccc(-c3ccccc3Cl)o2)cc1 | + | 5.3 | -4.3 | -0.1 | -5.3
C[C@H](CO)N1C[C@H](C)[C@@H](CN(C)S(=O)(=O)c2ccc(F)cc2)Oc2ccc(NC(=O)Nc3ccc(C(F)(F)F)cc3)cc2C1=O | -11.9 | 43.0 | 16.5 | 0.1 | -43.0
SMILES | CaV13 ICDI inh | SR-BI uptake up | FN deposition inh | Efflux pump inh | SR-BI DiI inh
Cc1cc(C)c(C)c(N=Nc2nc3ccccc3n2C)c1C | -5.4 | -79.4 | 0.0 | 3.9 | 79.4*
COc1ccc(CCC(=O)Nc2cc([N+](=O)[O-])ccc2OC)cc1 | -4.2 | -74.1 | 13.2 | 1.9 | 74.1*
COc1cccc(NC(=O)C[C@H]2CC[C@H]3[C@@H](COc4ccc(NC(=O)C5CCC5)cc4C(=O)N3C)O2)c1 | / | / | -0.4 | / | /
CC(=O)Nc1c2c(nn1-c1ccccc1)CSC2 | -14.6 | 16.1 | 7.5 | 0.1 | -16.1
COc1ccc(-c2nc(-c3ccccc3)c(-c3cccs3)[nH]2)cc1OC | -3.0 | -58.3 | -2.7 | -0.1 | 58.3
Cc1ccc(C(=O)Nc2cc(Cl)ccc2N2CCCCC2)s1 | -7.1 | -77.2 | / | -0.1 | 77.2*
CN1CCN(C(=O)C[C@H]2CC[C@@H]3[C@H](COC[C@@H](O)CN3C(=O)Nc3ccc(Cl)cc3)O2)CC1 | / | / | -5.1 | / | /
O=C(N/N=C/c1cccc([N+](=O)[O-])c1)c1cc(-c2ccccc2)nc2ccccc12 | -4.2 | -80.2 | -2.4 | -0.1 | 80.2*
COc1ccc(NC(=O)c2ccccc2OCc2ccc(F)cc2)c(OC)c1 | -2.3 | -94.2 | -0.8 | -0.1 | 94.2*
C=CCN1C(=O)/C(=C2/Sc3ccc(OC)cc3N2C)SC1=Nc1cccc(O)c1 | -5.2 | -102.0 | 7.9 | 0.3 | 102.0*
Cc1ccc(S(=O)(=O)N(C)C[C@H]2Oc3ncc(-c4ccncc4)cc3C(=O)N([C@H](C)CO)C[C@H]2C)cc1 | / | / | -7.2 | / | /
CO[C@@H]1CN(C)C(=O)c2cc(NS(=O)(=O)c3ccc(-c4ccccc4)cc3)ccc2OC[C@H](C)NC[C@@H]1C | / | / | 6.9 | / | /
COc1ccc(Cl)cc1NC(=O)c1c(-c2ccccc2)noc1C | / | -75.6 | / | 0.0 | 75.7*
O=C1N[C@H](Cc2ccccc2)COCc2cn(nn2)CC[C@@H]1Cc1cccc(Cl)c1 | / | / | -10.2 | / | /
CC(C)(C)c1ccc(C(=O)NNc2cc(N3CCCCC3)nc(N3CCCCC3)n2)cc1 | -7.5 | 26.3 | / | 0.1 | -26.3
O=C(C[C@@H]1CC[C@H]2[C@@H](COC[C@H](O)CN2C(=O)Nc2cccc(Cl)c2)O1)NCc1ccccc1F | / | / | -7.8 | / | /
CC/C(=N/NC(=O)c1ccc2c(c1)OCO2)c1ccccc1O | -5.5 | -99.7 | 19.6 | -0.1 | 99.7*
O=C(/C=C/Nc1ccccc1C(=O)O)c1cccs1 | -6.8 | 29.3 | / | 0.1 | -29.3
CCNC(=O)Nc1ccc2c(c1)C(=O)N(C)[C@H]1CC[C@@H](CC(=O)NCc3ccc(F)cc3)O[C@H]1CO2 | / | / | -8.8 | / | /
Cc1occc1C(=O)N/N=C/C1=C(N2CCOCC2)C(=C\c2ccc(Cl)cc2Cl)/CC1 | 6.7 | -77.1 | -8.4 | 0.0 | 77.1*
Oc1ccc2ccccc2c1C1Nc2cccc3cccc(c23)N1 | -8.7 | -34.7 | / | -0.1 | 34.7
